# Results of several laboratories.
# Protocols differ between the studies behind these lines.
# Matrix: plasma
SMILES,host,route,dose,setting,AUC(0-inf)
C[C@H]1Oc2cc(cnc2N)-c2c(nn(C)c2C#N)CN(C)C(=O)c2ccc(F)cc21,Sprague-Dawley rat,intravenous,1 mg/kg,single dose,4470 ng·h/mL
CC[C@H](C)[C@H](NC(=O)[C@@H]1CCCN1C(=O)CNC(=O)[C@H](Cc1ccccc1)NC(=O)[C@H](CC(N)=O)NC(=O)[C@H](CC(N)=O)NC(=O)[C@H](CO)NC(=O)[C@H](CO)NC(=O)[C@H](Cc1c[nH]cn1)NC(=O)[C@H](CCCNC(=N)N)NC(=O)[C@H](CC(C)C)NC(=O)[C@H](Cc1ccccc1)NC(=O)[C@H](CCC(=O)O)NC(=O)[C@H](C)NC(=O)[C@H](CC(C)C)NC(=O)[C@H](CCCNC(=N)N)NC(=O)[C@H](CCC(N)=O)NC(=O)[C@@H](NC(=O)[C@H](C)NC(=O)[C@@H]1CSSC[C@H](NC(=O)[C@H](CCCCN)NC(=O)CC[C@H](NC(=O)CCCCCCCCCCCCCCCCCCC(=O)O)C(=O)O)C(=O)N[C@@H](CC(N)=O)C(=O)N[C@@H]([C@@H](C)O)C(=O)N[C@@H](C)C(=O)N[C@@H]([C@@H](C)O)C(=O)N1)[C@@H](C)O)C(=O)N[C@@H](CC(C)C)C(=O)N1CCC[C@H]1C(=O)N1CCC[C@H]1C(=O)N[C@H](C(=O)N[C@@H](CC(N)=O)C(=O)N[C@H](C(=O)NCC(=O)N[C@@H](CO)C(=O)N[C@@H](CC(N)=O)C(=O)N[C@H](C(=O)N1CCC[C@H]1C(N)=O)[C@@H](C)O)C(C)C)[C@@H](C)O,male Sprague-Dawley rat,subcutaneous,30 nmol/kg,single dose,5 µM·h
C[C@@]12C[C@@]3(O)O[C@@H](O1)[C@]1(COC(=O)c4ccccc4)[C@H]3C[C@@]12O[C@@H]1O[C@H](CO)[C@@H](O)[C@H](O)[C@H]1O,male Sprague-Dawley rat,oral,80 mg/kg,,4.33 ng·h/mL
COc1ccc(-c2coc3cc(O)cc(O)c3c2=O)cc1,rat,intravenous,2 mg/kg,,683 ng·h/mL
COc1cc(-c2cc(C(C)=O)n3ccccc23)c(OC)cc1Cn1ccnc1,male Sprague-Dawley rat,oral,5 mg/kg,,2160 ng·h/mL
C[C@H]1[C@@H](O)O[C@@H]2O[C@@]3(C)CC[C@H]4[C@H](C)CC[C@@H]1[C@@]24OO3,male Sprague-Dawley rat,oral,10 mg/kg,,271 ng·h/mL
CC[C@@H]([C@H](C)O)n1ncn(-c2ccc(N3CCN(c4ccc(OC[C@@H]5CO[C@@](Cn6cncn6)(c6ccc(F)cc6F)C5)cc4)CC3)cc2)c1=O,Sprague-Dawley rat,oral,40 mg/kg,,10200 ng·h/mL
COc1ccc(N(Cc2csc(-c3ccccc3)n2)C(=O)CCCCCC(=O)NO)cc1,female Sprague-Dawley rat,oral,30 mg/kg,,32.4 ng·h/mL
O=C1CCC(N2Cc3cc(C4CCN(Cc5ccccc5)CC4)ccc3C2=O)C(=O)N1 (stereo not drawn),male Sprague-Dawley rat,intravenous,1 mg/kg,,325 ng·h/mL
CC(=O)O[C@@H]1CC[C@@]2(C)[C@@H](CC[C@]3(C)[C@@H]2C(=O)C=C2[C@@H]4[C@@H](C)[C@H](C)CC[C@]4(C)CC[C@]23C)[C@@]1(C)C(=O)O,female Wistar rat,oral,1 mg/kg,single dose,50200 ng·h/mL
Cn1c(=O)c2[nH]cnc2n(C)c1=O,male Sprague-Dawley rat,intravenous,11.25 mg/kg,,32700 ng·h/mL
CCCc1nc2c(C)cc(-c3nc4ccccc4n3C)cc2n1Cc1ccc(-c2ccccc2C(=O)O)cc1,male Sprague-Dawley rat,oral,8 mg/kg,single dose,1950 ng·h/mL
CONC(=O)c1cccc2c1cc(C)n2-c1nc2c(c(NCc3ccccc3)n1)CCCN2,male Sprague-Dawley rat,intravenous,1 mg/kg,single dose,32.5 ng·h/mL
Cc1nc(Nc2ncc(C(=O)Nc3c(C)cccc3Cl)s2)cc(N2CC[C@H](O)C2)n1,male Sprague-Dawley rat,oral,5 mg/kg,single dose,2.71 µM·h
COc1nc(-c2cccc(-c3ccccc3)c2C)ccc1CNCCNC(=O)CCCCCCCCCCC(=O)N1CCN(CCNC(=O)c2cc3c(=O)n4cccc(C)c4nc3n(CCc3cccs3)c2=N)CC1,male Sprague-Dawley rat,oral,40 mg/kg,,305 ng·h/mL
